Measured values as given in ChEMBL document CHEMBL1255409, “In vitro activity of ceftaroline against 623 diverse strains of anaerobic bacteria” (2010).
In brackets after ≈: the same amount, converted by molar mass.

Legend:
Format in all cases: functional
[1] = tested on: Prevotella denticola; assay: Antimicrobial activity against Prevotella denticola under anaerobic conditions after 44 hrs by CLSI-M11-47 protocol based agar dilution method
Outline: (§1)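 Clinical isolates were stored at −70°C in 20% skim milk and identified phenotypically or by partial 16S rRNA sequencing. Each strain was subcultured twice from frozen stock. Cell paste from 48-h cultures was suspended in brucella broth to a 0.5 McFarland standard. About 10^5 CFU per spot were applied by Steers replicator to agar dilution plates prepared on the day of testing. Plates were incubated 44 h at 37°C in an anaerobic chamber. MIC was taken as the lowest concentration giving complete inhibition or marked reduction of growth versus the drug-free control.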

[2] = tested on: Prevotella tannerae; assay: Antimicrobial activity against Prevotella tannerae under anaerobic conditions after 44 hrs by CLSI-M11-47 protocol based agar dilution method; conditions: Alloprevotella tannerae; outline: as §1
[3] = tested on: Peptoniphilus harei; assay: Antimicrobial activity against Peptoniphilus harei under anaerobic conditions after 44 hrs by CLSI-M11-47 protocol based agar dilution method; outline: as §1
[4] = tested on: Parabacteroides distasonis; assay: Antimicrobial activity against Bacteroides distasonis under anaerobic conditions after 44 hrs by CLSI-M11-47 protocol based agar dilution method
Outline: (§2)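 Reference agar dilution per CLSI M11-A7 with plates made on test day. Clinical isolates were stored at −70°C in 20% skim milk, subcultured twice, and 48-h cell paste was suspended in brucella broth to 0.5 McFarland. About 10^5 CFU/spot was applied with a Steers replicator. Plates were incubated 44 h at 37°C anaerobically. MIC was the lowest concentration giving complete inhibition or marked growth reduction versus the drug-free control.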

[5] = tested on: Anaerococcus tetradius; assay: Antimicrobial activity against Anaerococcus tetradius under anaerobic conditions after 44 hrs by CLSI-M11-47 protocol based agar dilution method; outline: as §2
[6] = tested on: Porphyromonas somerae; assay: Antimicrobial activity against Porphyromonas somerae under anaerobic conditions after 44 hrs by CLSI-M11-47 protocol based agar dilution method; outline: as §1
[7] = tested on: Prevotella corporis; assay: Antimicrobial activity against Prevotella corporis under anaerobic conditions after 44 hrs by CLSI-M11-47 protocol based agar dilution method; outline: as §1
[8] = tested on: Clostridium subterminale; assay: Antimicrobial activity against Clostridium subterminale under anaerobic conditions after 44 hrs by CLSI-M11-47 protocol based agar dilution method; outline: as §2
[9] = tested on: Paeniclostridium sordellii; assay: Antimicrobial activity against Clostridium sordellii under anaerobic conditions after 44 hrs by CLSI-M11-47 protocol based agar dilution method; conditions: Paraclostridium sordellii; outline: as §2
[10] = tested on: Prevotella bivia; assay: Antimicrobial activity against Prevotella bivia under anaerobic conditions after 44 hrs by CLSI-M11-47 protocol based agar dilution method; outline: as §1
[11] = tested on: Lacticaseibacillus casei; assay: Antimicrobial activity against Lactobacillus casei under anaerobic conditions after 44 hrs by CLSI-M11-47 protocol based agar dilution method; outline: as §1
[12] = tested on: Parvimonas micra; assay: Antimicrobial activity against Parvimonas micra under anaerobic conditions after 44 hrs by CLSI-M11-47 protocol based agar dilution method; outline: as §1
[13] = tested on: Actinomyces turicensis; assay: Antimicrobial activity against Actinomyces turicensis under anaerobic conditions after 44 hrs by CLSI-M11-47 protocol based agar dilution method; conditions: Schaalia turicensis; outline: as §2
[14] = tested on: Lacticaseibacillus rhamnosus; assay: Antimicrobial activity against Lactobacillus rhamnosus under anaerobic conditions after 44 hrs by CLSI-M11-47 protocol based agar dilution method; outline: as §1
[15] = tested on: Anaerococcus octavius; assay: Antimicrobial activity against Anaerococcus octavius under anaerobic conditions after 44 hrs by CLSI-M11-47 protocol based agar dilution method; outline: as §2
[16] = tested on: Paraclostridium bifermentans; assay: Antimicrobial activity against Clostridium bifermentans under anaerobic conditions after 44 hrs by CLSI-M11-47 protocol based agar dilution method; outline: as §2
[17] = tested on: Bacteroides uniformis; assay: Antimicrobial activity against Bacteroides uniformis under anaerobic conditions after 44 hrs by CLSI-M11-47 protocol based agar dilution method; outline: as §2
[18] = tested on: Clostridium butyricum; assay: Antimicrobial activity against Clostridium butyricum under anaerobic conditions after 44 hrs by CLSI-M11-47 protocol based agar dilution method
[19] = tested on: Prevotella disiens; assay: Antimicrobial activity against Prevotella disiens under anaerobic conditions after 44 hrs by CLSI-M11-47 protocol based agar dilution method; outline: as §1
[20] = tested on: Solobacterium moorei; assay: Antimicrobial activity against Solobacterium moorei under anaerobic conditions after 44 hrs by CLSI-M11-47 protocol based agar dilution method; outline: as §1
[21] = tested on: Clostridium citroniae; assay: Antimicrobial activity against Clostridium citroniae under anaerobic conditions after 44 hrs by CLSI-M11-47 protocol based agar dilution method; conditions: Enterocloster citroniae; outline: as §2
[22] = tested on: Fusobacterium mortiferum; assay: Antimicrobial activity against Fusobacterium mortiferum under anaerobic conditions after 44 hrs by CLSI-M11-47 protocol based agar dilution method; outline: as §2
[23] = tested on: Clostridium hylemonae; assay: Antimicrobial activity against Clostridium hylemonae under anaerobic conditions after 44 hrs by CLSI-M11-47 protocol based agar dilution method; outline: as §2
[24] = tested on: Collinsella aerofaciens; assay: Antimicrobial activity against Colinsella aerofaciens under anaerobic conditions after 44 hrs by CLSI-M11-47 protocol based agar dilution method; outline: as §2
[25] = tested on: Clostridium cadaveris; assay: Antimicrobial activity against Clostridium cadaveris under anaerobic conditions after 44 hrs by CLSI-M11-47 protocol based agar dilution method; outline: as §2
[26] = tested on: Fusobacterium necrophorum; assay: Antimicrobial activity against Fusobacterium necrophorum under anaerobic conditions after 44 hrs by CLSI-M11-47 protocol based agar dilution method; outline: as §2
[27] = tested on: Clostridium baratii; assay: Antimicrobial activity against Clostridium baratii under anaerobic conditions after 44 hrs by CLSI-M11-47 protocol based agar dilution method
[28] = tested on: Clostridium tertium; assay: Antimicrobial activity against Clostridium tertium under anaerobic conditions after 44 hrs by CLSI-M11-47 protocol based agar dilution method; outline: as §2
[29] = tested on: Gemella sanguinis; assay: Antimicrobial activity against Gemella sanguinis under anaerobic conditions after 44 hrs by CLSI-M11-47 protocol based agar dilution method; outline: as §1
[30] = tested on: Hoylesella loescheii; assay: Antimicrobial activity against Prevotella loescheii under anaerobic conditions after 44 hrs by CLSI-M11-47 protocol based agar dilution method; outline: as §1
[31] = tested on: Porphyromonas asaccharolytica; assay: Antimicrobial activity against Porphyromonas asaccharolyticus under anaerobic conditions after 44 hrs by CLSI-M11-47 protocol based agar dilution method; outline: as §1
[32] = tested on: Bacteroides ovatus; assay: Antimicrobial activity against Bacteroides ovatus under anaerobic conditions after 44 hrs by CLSI-M11-47 protocol based agar dilution method; outline: as §2

Q: With `CCO/N=C(\C(=O)N[C@@H]1C(=O)N2C(C(=O)[O-])=C(Sc3nc(-c4cc[n+](C)cc4)cs3)CS[C@H]12)c1nsc(NP(=O)(O)O)n1` [CEFTAROLINE FOSAMIL] as the compound, how does the MIC50 [1] read?
A: 2 µg/mL (≈ 2.92 µM)

Q: And the MIC90 [1]?
A: 32 µg/mL (≈ 46.7 µM)

Q: And the MIC50 [2]?
A: 2 µg/mL (≈ 2.92 µM)

Q: And the MIC90 [2]?
A: 32 µg/mL (≈ 46.7 µM)

Q: What about the MIC50 [3] of the same compound?
A: 0.06 µg/mL (≈ 0.0876 µM)

Q: And the MIC90 [3]?
A: 1 µg/mL (≈ 1.46 µM)

Q: And the MIC50 [4]?
A: 64 µg/mL (≈ 93.5 µM)

Q: What about the MIC90 [4] of the same compound?
A: > 64 µg/mL

Q: What about the MIC50 [5] of the same compound?
A: 0.03 µg/mL (≈ 0.0438 µM)

Q: What about the MIC90 [5] of the same compound?
A: 0.125 µg/mL (≈ 0.183 µM)

Q: What about the MIC50 [6] of the same compound?
A: 0.015 µg/mL (≈ 0.0219 µM)

Q: And the MIC90 [6]?
A: > 16 µg/mL

Q: And the MIC50 [7]?
A: 2 µg/mL (≈ 2.92 µM)

Q: And the MIC90 [7]?
A: 32 µg/mL (≈ 46.7 µM)

Q: And the MIC50 [8]?
A: 0.5 µg/mL (≈ 0.73 µM)

Q: What about the MIC90 [8] of the same compound?
A: 16 µg/mL (≈ 23.4 µM)

Q: And the MIC50 [9]?
A: 0.5 µg/mL (≈ 0.73 µM)

Q: And the MIC90 [9]?
A: 16 µg/mL (≈ 23.4 µM)

Q: What about the MIC50 [10] of the same compound?
A: 2 µg/mL (≈ 2.92 µM)

Q: What about the MIC90 [10] of the same compound?
A: 64 µg/mL (≈ 93.5 µM)

Q: And the MIC50 [11]?
A: 0.5 µg/mL (≈ 0.73 µM)

Q: What about the MIC90 [11] of the same compound?
A: 1 µg/mL (≈ 1.46 µM)

Q: And the MIC50 [12]?
A: 0.06 µg/mL (≈ 0.0876 µM)

Q: And the MIC90 [12]?
A: 0.25 µg/mL (≈ 0.365 µM)

Q: And the MIC50 [13]?
A: 0.015 µg/mL (≈ 0.0219 µM)

Q: What about the MIC90 [13] of the same compound?
A: 0.25 µg/mL (≈ 0.365 µM)

Q: What about the MIC50 [14] of the same compound?
A: 0.5 µg/mL (≈ 0.73 µM)

Q: And the MIC90 [14]?
A: 1 µg/mL (≈ 1.46 µM)

Q: And the MIC50 [15]?
A: 0.06 µg/mL (≈ 0.0876 µM)

Q: And the MIC90 [15]?
A: 1 µg/mL (≈ 1.46 µM)

Q: What about the MIC50 [16] of the same compound?
A: 0.5 µg/mL (≈ 0.73 µM)

Q: And the MIC90 [16]?
A: 16 µg/mL (≈ 23.4 µM)

Q: What about the MIC50 [17] of the same compound?
A: 64 µg/mL (≈ 93.5 µM)

Q: What about the MIC90 [17] of the same compound?
A: > 64 µg/mL

Q: What about the MIC50 [18] of the same compound?
A: 0.5 µg/mL (≈ 0.73 µM)

Q: And the MIC90 [18]?
A: 16 µg/mL (≈ 23.4 µM)

Q: And the MIC50 [19]?
A: 2 µg/mL (≈ 2.92 µM)

Q: And the MIC90 [19]?
A: 32 µg/mL (≈ 46.7 µM)

Q: And the MIC50 [20]?
A: 0.125 µg/mL (≈ 0.183 µM)

Q: And the MIC90 [20]?
A: 0.25 µg/mL (≈ 0.365 µM)

Q: What about the MIC50 [21] of the same compound?
A: 1 µg/mL (≈ 1.46 µM)

Q: And the MIC90 [21]?
A: 2 µg/mL (≈ 2.92 µM)

Q: And the MIC50 [22]?
A: 8 µg/mL (≈ 11.7 µM)

Q: And the MIC90 [22]?
A: 32 µg/mL (≈ 46.7 µM)

Q: And the MIC50 [23]?
A: 0.5 µg/mL (≈ 0.73 µM)

Q: What about the MIC90 [23] of the same compound?
A: 16 µg/mL (≈ 23.4 µM)

Q: What about the MIC50 [24] of the same compound?
A: 0.125 µg/mL (≈ 0.183 µM)

Q: And the MIC90 [24]?
A: 0.25 µg/mL (≈ 0.365 µM)

Q: What about the MIC50 [25] of the same compound?
A: 0.5 µg/mL (≈ 0.73 µM)

Q: What about the MIC90 [25] of the same compound?
A: 16 µg/mL (≈ 23.4 µM)

Q: What about the MIC50 [26] of the same compound?
A: 0.03 µg/mL (≈ 0.0438 µM)

Q: And the MIC90 [26]?
A: 0.06 µg/mL (≈ 0.0876 µM)

Q: And the MIC50 [27]?
A: 0.5 µg/mL (≈ 0.73 µM)

Q: What about the MIC90 [27] of the same compound?
A: 16 µg/mL (≈ 23.4 µM)

Q: What about the MIC50 [28] of the same compound?
A: 0.5 µg/mL (≈ 0.73 µM)

Q: And the MIC90 [28]?
A: 16 µg/mL (≈ 23.4 µM)

Q: And the MIC50 [29]?
A: 0.06 µg/mL (≈ 0.0876 µM)

Q: And the MIC90 [29]?
A: 1 µg/mL (≈ 1.46 µM)

Q: What about the MIC50 [30] of the same compound?
A: 2 µg/mL (≈ 2.92 µM)

Q: What about the MIC90 [30] of the same compound?
A: 32 µg/mL (≈ 46.7 µM)

Q: What about the MIC50 [31] of the same compound?
A: 0.015 µg/mL (≈ 0.0219 µM)

Q: What about the MIC90 [31] of the same compound?
A: 0.03 µg/mL (≈ 0.0438 µM)

Q: What about the MIC50 [32] of the same compound?
A: 64 µg/mL (≈ 93.5 µM)

Q: And the MIC90 [32]?
A: > 64 µg/mL
